Measured values taken from article PMC8266240 (Journal of Enzyme Inhibition and Medicinal Chemistry, 2021).
Peptide text beside a SMILES is read from it. * marks the point of attachment. Cbz = O=C(OCc1ccccc1)*; CH2F = FC*

Test system: HeLa cells
Experiment: Effect of inhibitors/activators on 12A-induced vacuolization in HeLa cells
Assay type: cell-based, human
Conditions: pre- or co-treated with 12A, 8 h
Outline: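 HeLa cells, alone or with the vacuolization-inducing test compound, were exposed to modulators for 8 h: pan-caspase inhibitor Z-VAD-FMK, autophagy inhibitors 3-MA and LY294002, autophagy activator rapamycin, bafilomycin A1, cycloheximide, ERK1/2 inhibitor PD98059 and JNK inhibitor SP600125. Some inhibitors were given as a 2 h pre-treatment before the test compound. Vacuoles were assessed by microscopy imaging.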

Row | Structure (SMILES) | effect on 12A-induced vacuolization
1 | Cn1cnc(N)c2ncnc1-2 [3-methyladenine] | did not decrease
2 | CO/C1=C\C(C)=C\[C@@H](C)[C@@H](O)[C@@H](C)C/C(C)=C/C=C/[C@H](OC)[C@@H]([C@@H](C)[C@@H](O)[C@H](C)[C@@]2(O)C[C@@H](O)[C@H](C)[C@@H](C(C)C)O2)OC1=O [Baf-A1, Bafilomycin A1] | dramatically blocked the formation of vacuoles
3 | C[C@@H]1C[C@@H]([C@H](O)CC2CC(=O)NC(=O)C2)C(=O)[C@@H](C)C1 [CHX, Cycloheximide] | dramatically blocked the formation of vacuoles
4 | O=c1cc(N2CCOCC2)oc2c(-c3ccccc3)cccc12 [LY294002] | did not decrease
5 | COc1cccc(-c2cc(=O)c3ccccc3o2)c1N [PD98059] | significantly decreased
6 | Oc1c2ccccc2c2c3c(cccc13)N=N2 [SP600125] | significantly decreased
7 | COC(=O)C[C@H](NC(=O)[C@H](C)NC(=O)[C@@H](NC(=O)OCc1ccccc1)C(C)C)C(=O)CF [Z-VAD-FMK] (Cbz-Val-Ala-Asp(OMe)-CH2F) | not inhibited
8 | CO[C@H]1C[C@@H]2CC[C@@H](C)[C@@](O)(O2)C(=O)C(=O)N2CCCC[C@H]2C(=O)O[C@H]([C@H](C)C[C@@H]2CC[C@@H](O)[C@H](OC)C2)CC(=O)[C@H](C)/C=C(\C)[C@@H](O)[C@@H](OC)C(=O)[C@H](C)C[C@H](C)/C=C/C=C/C=C/1C [rapamycin] | failed to promote
